# According to ChEMBL document CHEMBL1123247, “Nucleoside conjugates. 7. Synthesis and antitumor activity of 1-beta-D-arabinofuranosylcytosine conjugates of ether lipids” (J Med Chem, 1986):
# Legend:
# L1210 [1] = experiment: Antitumor activity was determined against the ip implanted L1210 leukemia in mice by range in survival days at 40 mg/kg (treatment of 1-5qd schedule) dosage; 24->45; format: functional, Mus musculus; details: route intraperitoneal
# Outline: (§1)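 DBA/2J mice, 23-28 g, in groups of 6, were inoculated ip with 1×10^6 L1210 cells on day 0. Dosing was ip starting 24 h later on the stated daily schedules. Conjugates were given as sonicated solutions and reference prodrugs as suspensions in 0.9% NaCl with 0.5% Tween-80. Mice were observed daily until death or 45 days. Median survival T/C was calculated from survivors per NCI protocols.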
# L1210 [2] = experiment: Antitumor activity was determined against the ip implanted L1210 leukemia in mice by percent increase in life span at 40 mg/kg (treatment of 1-5qd schedule) dosage; format: functional, Mus musculus; details: route intraperitoneal
# Outline: (§2)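 DBA/2J mice in groups of 6 (wt 23-28 g) were inoculated ip with 1×10^6 L1210 cells on day 0. Dosing was ip from 24 h, in 0.9% NaCl with 0.5% Tween-80 (conjugates sonicated), across a range of doses. Mice were observed daily until death or 45 days. Median T/C was computed from survivors per NCI protocols, and ILS = (T/C − 1)×100.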
# L1210 [3] = experiment: Antitumor activity was determined against the ic implanted L1210 lymphoid leukemia in mice by change in […] at 80 mg/kg (1-5qd treatment schedule) dosage; format: functional, Mus musculus
# Outline: (§3)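 DBA/2J mice, 6 per group (wt 26-32 g), inoculated ic with 1×10^5 L1210 cells on day 0. Dosing ip began 24 h after inoculation, with a sonicated solution or suspension in 0.9% NaCl containing 0.5% Tween-80, given over a range of doses. Animals were followed daily until death. Body weight change, median survival T/C, and %ILS = (T/C − 1) × 100 were computed from survivors per NCI protocols.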
# L1210 [4] = experiment: Antitumor activity was determined against the ic implanted L1210 lymphoid leukemia in mice by change in […] at 100 mg/kg (treatment of 1-5qd schedule) dosage; format: functional, Mus musculus; outline: as §3
# P388 [5] = experiment: Antitumor activity was determined against the ip implanted P388 leukemia in mice by change in […] at 133 mg/kg (treatment of 1qd schedule) dosage; format: functional, Mus musculus; details: dose 300 mg/kg; route intraperitoneal; in the assay text read “300 mg/kg” for “133 mg/kg”
# Outline: (§4)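 P388 leukemia, 1×10^6 cells implanted ip on day 0 into DBA/2J mice, groups of 6 (wt 23-33 g). Dosing ip started 24 h post-inoculation, vehicle 0.9% NaCl containing 0.5% Tween-80. Animals were observed daily until death or 45 days. Outputs were weight change, median survival T/C from survivors per NCI protocols, and %ILS = (T/C − 1) × 100.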
# L1210 [6] = experiment: Antitumor activity against the ic implanted L1210 lymphoid leukemia in mice expressed as optimal dose (1, 5, 9qd treatment schedule) required to produce greatest increase in life span was determined; format: functional, Mus musculus
# Outline: (§5)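 DBA/2J mice, groups of 6 (26-32 g), got 1 × 10^5 L1210 cells ic on day 0. Dosing was ip starting 24 h later, as a sonicated solution or suspension in 0.9% NaCl with 0.5% Tween-80, over a wide dose range. Mice were followed daily until death. Median survival T/C was taken from survivors per NCI protocols, and ILS = (T/C − 1) × 100. Active range means doses giving ILS ≥25%; optimal dose means greatest ILS.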
# L1210 [7] = experiment: Antitumor activity was determined against the ic implanted L1210 lymphoid leukemia in mice by percent increase in life span at 100 mg/kg (treatment of 1-5qd schedule) dosage; format: functional, Mus musculus; outline: as §5
# P388 [8] = experiment: Antitumor activity was determined against the ip implanted P388 leukemia in mice by percent median survival rate (treated/control) at 133 mg/kg (treatment of 1,5,9qd schedule) dosage; Range is >45.0/11.0; details: route intraperitoneal
# L1210 [9] = experiment: Antitumor activity was determined against the ic implanted L1210 lymphoid leukemia in mice by percent increase in life span at 100 mg/kg (treatment of 1-9qd schedule) dosage; format: functional, Mus musculus; outline: as §5
# P388 [10] = experiment: Antitumor activity was determined against the ip implanted P388 leukemia in mice by percent median survival rate (treated/control) at 500 mg/kg (treatment of 1qd schedule) dosage; 15.0/11.0; format: functional, Mus musculus; details: route intraperitoneal
# L1210 [11] = experiment: Antitumor activity was determined against the ip implanted L1210 leukemia in mice by range in survival days at 200 mg/kg (treatment of 1-5qd schedule) dosage; Range is 15-17; format: functional, Mus musculus; details: route intraperitoneal; outline: as §1
# L1210 [12] = experiment: Antitumor activity was determined against the ip implanted L1210 leukemia in mice by 45-day survivors in mice at 200 mg/kg (treatment of 1-5qd schedule) dosage; format: functional, Mus musculus; details: route intraperitoneal; outline: as §2
# AMML = experiment: Compound was tested for the inhibition of AMML (acute myelomonocytic leukemia); format: functional, cell-based; details: Homo sapiens
# Outline: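 Human leukemia and solid tumor cells in culture were exposed to compound for 48 h. Viability was scored by trypan blue dye exclusion. IC50 (50% inhibition) was estimated from response curves of three separate experiments.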
# P388 [13] = experiment: Antitumor activity was determined against the ip implanted P388 leukemia in mice by change in […] at 200 mg/kg (treatment of 1-5qd schedule) dosage; format: functional, Mus musculus; details: route intraperitoneal; outline: as §4
# P388 [14] = experiment: Antitumor activity against ip implanted P388 leukemia in mice expressed as active dose range (1-5qd treatment schedule) required to produce increase in life span by >25% was determined; Range is 20-200; format: functional, Mus musculus
# Outline: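 P388 leukemia: 1 × 10^6 cells were given ip on day 0 to DBA/2J mice, groups of 6 (23-33 g). Treatment was ip from 24 h after inoculation, vehicle 0.9% NaCl with 0.5% Tween-80. Mice were observed daily until death or 45 days. Median survival T/C was calculated from survivors per NCI protocols, and ILS = (T/C − 1) × 100. Active range means doses giving ILS ≥25%; optimal dose means greatest ILS.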
# P388 [15] = experiment: Antitumor activity was determined against the ip implanted P388 leukemia in mice by range in survival days at 500 mg/kg (treatment of 1qd schedule) dosage; Range is 14-15; format: functional, Mus musculus; details: route intraperitoneal
# P388 [16] = experiment: Antitumor activity was determined against the ip implanted P388 leukemia in mice by percent increase in life span at 67 mg/kg (treatment of 1,5,9qd schedule) dosage; format: functional, Mus musculus; details: route intraperitoneal
# L1210 [17] = experiment: Antitumor activity was determined against the ip implanted L1210 leukemia in mice by 45-day survivors in mice at 100 mg/kg (treatment of 1-5qd schedule) dosage; format: functional, Mus musculus; details: route intraperitoneal; outline: as §2
# P388 [18] = experiment: Antitumor activity was determined against the ip implanted P388 leukemia in mice by range in survival days at 60 mg/kg (1-5qd treatment schedule) dosage; 21-24; format: functional, Mus musculus; details: route intraperitoneal
# L1210 [19] = experiment: Antitumor activity was determined against the ip implanted L1210 leukemia in mice by change in […] at 100 mg/kg (treatment of 1-5qd schedule) dosage; format: functional, Mus musculus; details: route intraperitoneal
# Outline: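 DBA/2J mice, 6 per group (wt 23-28 g), inoculated ip with 1×10^6 L1210 cells on day 0. Treatment was given ip in 0.9% NaCl with 0.5% Tween-80, starting 24 h later. Weight change was taken on day 8. Mice were observed daily until death or 45 days. Median survival T/C and %ILS = (T/C − 1) × 100 came from survivors per NCI protocols, and 45-day survivors were counted.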
smiles,measurement,setting,value
CCCCCCCCCCCCCCCC(=O)OC[C@H](COP(=O)(O)OP(=O)(O)OC[C@H]1O[C@@H](n2ccc(N)nc2=O)[C@@H](O)[C@@H]1O)OC(=O)CCCCCCCCCCCCCCC,Range,L1210 [1],24
same,ILS,L1210 [2],275
same,Weight change,L1210 [3],-5.24 g mouse-1
CCCCCCCCCCCCCCCCOCC(COP(=O)(O)OP(=O)(O)OC[C@H]1O[C@@H](n2ccc(N)nc2=O)[C@@H](O)[C@@H]1O)OC(=O)CCCCCCCCCCCCCCC (mixture of isomers),Weight change,L1210 [4],-2.03 g mouse-1
same,Weight change,P388 [5],-1.51 g mouse-1
same,Optimal dose,L1210 [6],167 mg
same,ILS,L1210 [7],214
same,T/C,P388 [8],>45%
Nc1ccn([C@@H]2O[C@H](CO)[C@@H](O)[C@@H]2O)c(=O)n1 [CYTARABINE],ILS,L1210 [9],100
same,T/C,P388 [10],15%
same,Range,L1210 [11],15
same,Survivors,L1210 [12],0
same,IC50,AMML,2.3 µM
same,Weight change,P388 [13],-3.62 g mouse-1
same,Active dose range,P388 [14],20 mg/kg/day
same,Range,P388 [15],14
CCCCCCCCCCCCCCCCCCOCC(COP(=O)(O)OP(=O)(O)OC[C@H]1O[C@@H](n2ccc(N)nc2=O)[C@@H](O)[C@@H]1O)OC(=O)CCCCCCCCCCCCCCC (mixture of isomers),ILS,P388 [16],132
same,Survivors,L1210 [17],0
same,Range,P388 [18],21
same,Weight change,L1210 [19],-0.95 g mouse-1
